Molecules are shown by their SMILES. Calls of active or inactive are those of the source.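 How the source made its calls, unless noted: active means NADPH fluorescence slope more negative than the mean of all samples by about 3 SD, 99.7% confidence; inactive means the rest.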

A short description of experiment [1]: inhibitors of TNFa-induced NFkB p65 translocation, primary screen, imaging, HUVEC, MLSMR starter and 10KST1 sets (AID 438;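 active means inhibition above 20% together with a positive visual image hit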;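 further: compound added about 3h40 before a 20 min TNFalpha stimulation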;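 on inhibition: signal is the nuclear over cytoplasmic p65 intensity ratio per well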). The note with it: HUVEC TNFa-induced p65 nuclear translocation; cell count: measured here: nuclei count (cytotoxicity indicator), at 2.08 µM; inhibition: at 2 µM, stronger effect = higher value, 0% TNFa-plus-vehicle, 100% no-TNFa wells.
Experiment [2] in a line: inhibitors of mutant huntingtin aggregation, primary screen, imaging, exon1htt(103Q)mCFP cells, high-content imaging (AID 483;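 active means visual image review flags a hit and inhibition of aggregation exceeds 20%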;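 further: compound exposure lasted 3 days before fixation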;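 on nuclei count: percent of the per-plate median nuclei count of sample wells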). The note with it: exon1htt(103Q)mCFP cell line, aggregate imaging, at 2 µM; inhibition of aggregation: stronger effect = higher value; nuclei count: measured here: cell count, toxicity.
Experiment [3] can be described thus: inhibitors of E-selectin induction by TNFa, primary screen, imaging, HUVEC, immunofluorescence, MLSMR starter and 10KST1 sets (AID 487;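 active means visually confirmed hit in the image check and inhibition above 20%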;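 on inhibition: signal is fraction of cell area covered by stained E-selectin grains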;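 on nuclei count: 100% = median nuclei count of all wells on the same plate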). Particulars: HUVEC TNFalpha-induced E-selectin immunofluorescence imaging, at 2 µM; inhibition: stronger effect = higher value; nuclei count: measured here: cell number, toxicity.
Experiment [4] has as its target Voltage-gated potassium channel subunit beta-2 (Rattus norvegicus) (UniProt P62483). In words: KvBeta enzyme negative modulators, primary screen, biochemical, NADPH fluorescence (AID 622;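 active means fluorescence slope higher than the sample average by over 3 SD, cut at about -0.22 in these data, passing the limit was not always enough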;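 further: slope of raw intensity against log time taken from 70 to 1610 s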). Particulars: recombinant KvBeta, 4-cyanobenzaldehyde reduction, at 10 µM, stronger effect = higher value.
Experiment [5] shares this target. Description: KvBeta positive modulators, primary screen, biochemical, NADPH fluorescence (AID 623).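 Further: fluorescence intensity change per second fitted from 20 to 320 s.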 The note with it: Recombinant KvBeta, NADPH fluorescence decrease slope, 10 min; at 10 µM; stronger effect = lower value.
In experiment [6] the target is Muscarinic acetylcholine receptor M4 (Homo sapiens) (UniProt P08173). Description: compounds altering M4/GIRK thallium flux, either direction, primary screen, M4 allosteric agonist project, cell-based, HEK293 M4/GIRK, BTC-AM (AID 625;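 active means fluorescence slope after compound addition differing from the mean of all tested samples at 99.7% confidence, mostly higher but some lower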;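 further: thallium influx through GIRK channels coupled to M4 in HEK293 cells with BTC-AM dye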). Particulars: at 10 µM, actives lie on both sides. Summed up:
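System: HEK293 cells with M4 receptor and GIRK channels | Incubation: Cells overnight at 37 °C, BTC-AM loading 1 h, reads 2 min total | Technique: Kinetic BTC-AM fluorescence sampled at 1 Hz, 10 s pre-addition baseline | Measure: Post-addition slope, 15–24 s, of baseline-normalized fluorescence | Control set: Carbachol positive, DMSO negative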

Experiment [7] in a line: inhibitors of Sendai virus-induced IRF3 signaling, primary screen, TLR/RLR signaling modifier project, cell-based, Sendai virus stimulus, luciferase, 10K MLSCN set (AID 602276;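 active means inhibition at or above 50% at 10 µM; inactive means inhibition below 50%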;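 further: firefly luciferase from ISG56 promoter only with Renilla not read in this screen; 0% = Sendai virus plus DMSO and 100% = medium plus DMSO without virus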). Particulars: HEK293 RL24 IRF3 luciferase reporter, at 10 µM, stronger effect = higher value.
Experiment [8] can be described thus: inhibitors of poly I:C-induced TLR3 signaling, primary screen, cell-based, poly I:C stimulus, luciferase, 10K MLSCN set (AID 602277;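 active means inhibition of the reporter signal at or above 50%; inactive means inhibition below 50%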). The note with it: HEK293-TLR3 RL24 IRF3 luciferase reporter, at 10 µM, stronger effect = higher value.

Sequence of Muscarinic acetylcholine receptor M4 (Homo sapiens) (P08173 whole entry, looked up): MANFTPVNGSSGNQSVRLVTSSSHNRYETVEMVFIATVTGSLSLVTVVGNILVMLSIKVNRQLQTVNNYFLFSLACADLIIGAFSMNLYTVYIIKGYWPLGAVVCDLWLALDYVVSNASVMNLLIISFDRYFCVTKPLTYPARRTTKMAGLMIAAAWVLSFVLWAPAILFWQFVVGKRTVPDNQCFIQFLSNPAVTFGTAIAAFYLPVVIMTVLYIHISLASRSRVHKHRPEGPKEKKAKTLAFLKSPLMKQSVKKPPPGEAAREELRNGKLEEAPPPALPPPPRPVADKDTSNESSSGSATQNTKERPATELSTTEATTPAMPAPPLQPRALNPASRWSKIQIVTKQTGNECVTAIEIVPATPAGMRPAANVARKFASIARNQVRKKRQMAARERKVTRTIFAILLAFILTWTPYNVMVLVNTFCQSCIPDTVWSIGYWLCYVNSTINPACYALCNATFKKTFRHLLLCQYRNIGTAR
Sequence of Voltage-gated potassium channel subunit beta-2 (Rattus norvegicus) (P62483 whole entry, looked up): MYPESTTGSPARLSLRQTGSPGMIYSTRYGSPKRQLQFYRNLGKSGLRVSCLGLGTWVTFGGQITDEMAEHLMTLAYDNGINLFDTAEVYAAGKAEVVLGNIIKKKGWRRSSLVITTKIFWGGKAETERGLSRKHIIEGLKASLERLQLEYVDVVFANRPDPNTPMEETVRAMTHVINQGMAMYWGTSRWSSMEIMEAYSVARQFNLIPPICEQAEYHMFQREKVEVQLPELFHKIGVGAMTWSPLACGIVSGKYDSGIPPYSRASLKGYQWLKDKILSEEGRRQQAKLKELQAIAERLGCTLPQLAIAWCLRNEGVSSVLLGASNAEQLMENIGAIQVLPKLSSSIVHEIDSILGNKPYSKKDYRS

In the case of `CC(=O)C1=C(O)C(=O)N(Cc2ccco2)C1c1ccc(F)cc1` (stereo not drawn), the cell count in experiment [1] was found to be 381. Further, the inhibition was 4.3% (inactive) in experiment [1], 21.9% (inactive) in experiment [3], 2% (inactive) in experiment [7] and 0.393% (inactive) in experiment [8]. Further, the inhibition of aggregation in experiment [2] was -7.7% (inactive). The values for the nuclei count in experiment [2] and in experiment [3] were 92.3% and 98%, respectively. Moreover, the fluorescence slope in experiment [4] was -0.576 (inactive); in experiment [6], 0.00555 (inactive). Besides, in experiment [5], the NADPH fluorescence slope was 1e-05 (inactive).
As for `COc1ccc(CN2C(=O)c3cccnc3C2Nc2cc(Cl)ccc2OC)cc1` (stereo not drawn), the cell count in experiment [1] stood at 482. The inhibition in experiment [1] was 3% (inactive); in experiment [3] it was -26.9% (inactive); in experiment [7] it was -6.43% (inactive); in experiment [8], -6.33% (inactive). Also, the inhibition of aggregation in experiment [2] is 0.1% (inactive). The nuclei count in experiment [2] stood at 105%; in experiment [3], 112%. The results for the fluorescence slope in experiment [4] and in experiment [6] were -0.445 (inactive) and 0.00665 (inactive), respectively. Besides, in experiment [5], the NADPH fluorescence slope was 0.00011 (inactive).
Consider `COc1ccccc1NC(=O)N(Cc1ccccc1)c1ccccn1`, for which the cell count in experiment [1] came to 756. Also, the inhibition is 3.2% (inactive) in experiment [1], 19.9% (inactive) in experiment [3], -7.55% (inactive) in experiment [7] and -38.8% (inactive) in experiment [8]. For the same molecule, the inhibition of aggregation in experiment [2] is -5.9% (inactive). Besides, the nuclei count was found to be 93.7% in experiment [2] and 114% in experiment [3]. In addition, the fluorescence slope is -0.581 (inactive) in experiment [4] and 0.00744 (inactive) in experiment [6]. Moreover, in experiment [5], the NADPH fluorescence slope is -7e-05 (inactive).
`CCOC(=O)c1ccccc1NC(=O)Cn1cnc2c(cnn2-c2ccc(OC)cc2)c1=O`: in experiment [1], the cell count worked out at 705. Also, the inhibition was -25.5% (inactive) in experiment [1], -0.4% (inactive) in experiment [3], 10.8% (inactive) in experiment [7] and 22.8% (inactive) in experiment [8]. Also, in experiment [2], the inhibition of aggregation was -6.3% (inactive). For the same molecule, the nuclei count in experiment [2] is 108%; in experiment [3], 101%. The fluorescence slope is -0.237 (inactive) in experiment [4] and 0.0067 (inactive) in experiment [6]. For the same molecule, the NADPH fluorescence slope in experiment [5] was -4.6e-06 (inactive).
On to `CN(C)C(=O)CSc1nnc([C@H](Cc2c[nH]c3ccccc23)NC(=O)OC(C)(C)C)o1`, for which the cell count in experiment [1] was determined as 375. Moreover, the inhibition in experiment [1] was 2.2% (inactive); in experiment [3] it was -35.8% (inactive); in experiment [7], 18.2% (inactive); in experiment [8], 23.4% (inactive). Also, the inhibition of aggregation in experiment [2] is -9.3% (inactive). The nuclei count in experiment [2] was found to be 108%; in experiment [3], 112%. Besides, the fluorescence slope in experiment [4] is -0.634 (inactive); in experiment [6], 0.00313 (inactive). For the same molecule, in experiment [5], the NADPH fluorescence slope is -2.1e-05 (inactive).
With `CN(C)C=Nc1nonc1N`, the cell count in experiment [1] was found to be 429. For the same molecule, the inhibition in experiment [1] is 9% (inactive); in experiment [3] it was 24.6% (inactive); in experiment [7], 18% (inactive); in experiment [8], 21% (inactive). Besides, the inhibition of aggregation in experiment [2] is -2% (inactive). Besides, the nuclei count is 105% in experiment [2] and 99.3% in experiment [3]. Besides, the values for the fluorescence slope in experiment [4] and in experiment [6] were -0.584 (inactive) and 0.00382 (inactive), respectively. Moreover, the NADPH fluorescence slope in experiment [5] was -7.3e-05 (inactive).
Consider `COc1ccc(CC(=O)OCC(=O)NC(=O)NC2CCCCC2)cc1`, for which, in experiment [1], the cell count stood at 505. Besides, the inhibition was -13.7% (inactive) in experiment [1], -5.5% (inactive) in experiment [3], 9.64% (inactive) in experiment [7] and 15.4% (inactive) in experiment [8]. Moreover, the inhibition of aggregation in experiment [2] is -0.9% (inactive). The nuclei count worked out at 80.9% in experiment [2] and 121% in experiment [3]. The fluorescence slope was -0.509 (inactive) in experiment [4] and 0.00502 (inactive) in experiment [6]. In addition, the NADPH fluorescence slope in experiment [5] was 4.4e-05 (inactive).
For `CN1CCN(C(=O)CCC(=O)c2ccc(F)cc2)CC1`, in experiment [1], the cell count was determined as 478. For the same molecule, the inhibition in experiment [1] is 3.9% (inactive); in experiment [3], -2.6% (inactive); in experiment [7], 5.42% (inactive); in experiment [8], 11.9% (inactive). Moreover, the inhibition of aggregation in experiment [2] is -7.4% (inactive). In addition, the nuclei count was 122% in experiment [2] and 97.1% in experiment [3]. For the same molecule, the fluorescence slope in experiment [4] is -0.444 (inactive); in experiment [6] it was 0.00581 (inactive). Besides, the NADPH fluorescence slope in experiment [5] was 5.6e-05 (inactive).
In the case of `CCN1CCN(C(=O)c2cn(CCOC)c(=O)c3c2c2ccccc2n3C)CC1`, the cell count in experiment [1] came out at 460. Also, the inhibition in experiment [1] was 2.7% (inactive); in experiment [3], -40.3% (inactive); in experiment [7] it was 6.11% (inactive); in experiment [8], 14.5% (inactive). Further, the inhibition of aggregation in experiment [2] is 2.4% (inactive). Besides, the values for the nuclei count in experiment [2] and in experiment [3] were 108% and 109%, respectively. Besides, the fluorescence slope in experiment [4] was -0.582 (inactive); in experiment [6], 0.00622 (inactive). The NADPH fluorescence slope in experiment [5] is -6.9e-06 (inactive).
For `Cc1cc(C)n(-c2nc3ccccc3c(=O)n2OCCOc2ccccc2)n1`, in experiment [1], the cell count was determined as 533. In addition, the inhibition in experiment [1] was -9% (inactive); in experiment [3] it was -17.9% (inactive); in experiment [7], -12.3% (inactive); in experiment [8] it was -13.3% (inactive). The inhibition of aggregation in experiment [2] was -7.8% (inactive). In addition, the nuclei count is 107% in experiment [2] and 94.2% in experiment [3]. In addition, the fluorescence slope in experiment [4] was -0.453 (inactive); in experiment [6], 0.00727 (inactive). The NADPH fluorescence slope in experiment [5] was 8.7e-05 (inactive).
On to `Cc1cccc2cc(CN(Cc3nnnn3Cc3ccccc3)C3CCCC3)c(=O)[nH]c12`, for which, in experiment [1], the cell count was 561. Also, the inhibition in experiment [1] is -9% (inactive); in experiment [3], -35.7% (inactive); in experiment [7] it was 14.3% (inactive); in experiment [8], 15% (inactive). For the same molecule, the inhibition of aggregation in experiment [2] is -39.5% (inactive). In addition, the nuclei count in experiment [2] was 76.4%; in experiment [3], 111%. The values for the fluorescence slope in experiment [4] and in experiment [6] were -0.483 (inactive) and 0.00509 (inactive), respectively. Further, the NADPH fluorescence slope in experiment [5] is -0.00011 (inactive).
With `CCOC(=O)c1cc2c(=O)n3cccc(C)c3nc2n(Cc2ccco2)c1=NC(=O)c1cccnc1`, the cell count in experiment [1] was 791. Further, the inhibition in experiment [1] was -1.1% (inactive); in experiment [3] it was -59.3% (inactive); in experiment [7] it was 8% (inactive); in experiment [8], -0.151% (inactive). In addition, the inhibition of aggregation in experiment [2] is 1.7% (inactive). In addition, the nuclei count is 108% in experiment [2] and 112% in experiment [3]. Besides, the fluorescence slope in experiment [4] is -0.439 (inactive); in experiment [6], 0.00326 (inactive). Further, the NADPH fluorescence slope in experiment [5] is -2e-05 (inactive).
On to `Cc1onc(-c2ccccc2)c1C(N)=O`, for which the cell count in experiment [1] worked out at 506. Also, the inhibition in experiment [1] was -11.2% (inactive); in experiment [3], -158% (inactive); in experiment [7] it was 16% (inactive); in experiment [8], 16.2% (inactive). Moreover, in experiment [2], the inhibition of aggregation was -1.6% (inactive). Moreover, the nuclei count was determined as 98.5% in experiment [2] and 159% in experiment [3]. The fluorescence slope is -0.563 (inactive) in experiment [4] and 0.00641 (inactive) in experiment [6]. Moreover, in experiment [5], the NADPH fluorescence slope was -6.3e-05 (inactive).

(Values after PubChem BioAssay.)
